Source: ChEMBL document CHEMBL4041502, “Zoanthamine-Type Alkaloids from the Zoanthid Zoanthus kuroshio Collected in Taiwan and Their Effects on Inflammation” (2016)

Key:
Neutrophil [1] = assay: Anti-inflammatory activity in human neutrophils assessed as inhibition of fMLP/CB-induced superoxide anion production by measuring reduction of ferricytochrome c at 10 uM pretreated for 5 mins followed by fMLP/CB addition measured after 10 mins by spectrophotometric method relative to control; format: functional
Outline: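 Donor neutrophils (healthy, 20−35 y) held 2 min at 37 °C in 0.5 mg/mL ferricytochrome c with 1 mM Ca2+, then 5 min with compound, then fMLP 100 nM/cytochalasin B 1 μg/mL for 10 min. Continuous 550 nm read with stirring. SOD-inhibitable (100 U/mL) difference converted using ε = 21.1/mM/10 mm. Inhibition % at 10 μM, mean ± SEM (n = 3, 4).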

Neutrophil [2] = assay: Anti-inflammatory activity in human neutrophils assessed as inhibition of fMLP/CB-induced elastase release at 10 uM using MeO-Suc-Ala-Ala-Pro-Val-p-nitroanilide as a substrate pretreated for 5 mins followed by fMLP/CB addition relative to control; format: functional
Outline: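 Neutrophils from healthy donors aged 20−35 (venipuncture), equilibrated at 37 °C for 2 min with 100 μM MeO-Suc-Ala-Ala-Pro-Val-p-nitroanilide, then exposed to compound 5 min. Stimulus: 100 nM fMLP plus 0.5 μg/mL cytochalasin B. Elastase release followed continuously at 405 nm. Percent inhibition at 10 μM versus control, mean ± SEM (n = 3, 4).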

SMILES	inhibition at 10 µM (Neutrophil [1]) [%]	inhibition at 10 µM (Neutrophil [2]) [%]
CC1=CC(=O)[C@@H]2[C@@H](C1)[C@]13CO[C@@]4([C@H]1O)N1C[C@H]5C[C@H](C)C[C@@]1(O5)[C@@H](O)C[C@@]4(C)[C@]1(COC(=O)C1)[C@H]3C(=O)[C@@H]2C	11	27
CC1=CC(=O)[C@@H]2[C@@H](C1)[C@]1(C)C=C3N4C[C@H]5C[C@H](C)C[C@]4(CC[C@@]3(C)[C@]3(COC(=O)C3)[C@H]1C(=O)[C@@H]2C)O5	18	30
CC1=CC(=O)[C@H]2[C@@H](C1)[C@]13CO[C@@]4([C@H]1O)N1C[C@H]5C[C@H](C)C[C@]1(CC[C@@]4(C)[C@]1(COC(=O)C1)[C@H]3C(=O)[C@@H]2C)O5	15	13
CC1=CC(=O)[C@@H]2[C@@H](C1)C13C=C4N5C[C@H]6C[C@H](C)C[C@]5(CC[C@@]4(C)[C@]4(COC(=O)C4)[C@H]1[C@@](O)(OC3)[C@@H]2C)O6	17	17
CC1=CC(=O)[C@H]2[C@@H](C1)[C@]13CO[C@@]4(C1=O)N1C[C@H]5C[C@H](C)C[C@]1(CC[C@@]4(C)[C@]1(COC(=O)C1)[C@H]3C(=O)[C@@H]2C)O5	14	23
CO[C@@H]1[C@@H](C)C[C@@H]2CN3[C@@]1(CC[C@@]1(C)[C@]4(COC(=O)C4)[C@H]4C(=O)[C@H](C)[C@@H]5C(=O)C=C(C)C[C@H]5[C@@]45CO[C@@]31C5=O)O2	20	33
CC1=CC(=O)[C@@H]2[C@@H](C1)[C@]13CO[C@@]4(C1=O)N1C[C@H]5C[C@H](C)C[C@]1(CC[C@@]4(C)[C@]1(COC(=O)C1)[C@H]3C(=O)[C@@H]2C)O5	7	27
CC1=CC(=O)[C@@H]2[C@@H](C1)[C@]13CO[C@@]4([C@H]1Cl)N1C[C@H]5C[C@H](C)C[C@]1(CC[C@@]4(C)[C@]1(COC(=O)C1)[C@H]3C(=O)[C@@H]2C)O5	23	25
CC1=CC(=O)[C@@H]2[C@@H](C1)C13C=C4N5C[C@H]6C[C@H](C)[C@@H](I)[C@]5(CC[C@@]4(C)[C@]4(COC(=O)C4)[C@H]1[C@@](O)(OC3)[C@@H]2C)O6	24	43
CC1=CC(=O)[C@@H]2[C@@H](C1)C13C=C4N5C[C@@H]6O[C@@]5(CC[C@@]4(C)[C@]4(COC(=O)C4)[C@H]1[C@@](O)(OC3)[C@@H]2C)C[C@@H](C)[C@@H]6O	14	25
CC1=CC(=O)[C@@H]2[C@@H](C1)[C@]13CO[C@@]4(C1=O)N1C[C@H]5C[C@H](C)C[C@@]1(O5)[C@@H](O)C[C@@]4(C)[C@]1(COC(=O)C1)[C@H]3C(=O)[C@@H]2C	13	15
CC1=CC(=O)[C@@H]2[C@@H](C1)[C@]13CO[C@@]4([C@H]1O)N1C[C@H]5C[C@H](C)C[C@]1(CC[C@@]4(C)[C@]1(COC(=O)C1)[C@H]3C(=O)[C@@H]2C)O5	9	6
O=c1cc(N2CCOCC2)oc2c(-c3ccccc3)cccc12 [LY-294002]	99	73
